Compound activity deposited in PubChem BioAssay by Johns Hopkins Ion Channel Center.
Most compounds without a hit are left out; they make up all but 3.5% or so of the library.
MrgX1 antagonist – blocks BAM8-22 activation of human MrgX1 receptor; Q96LB2; MRGX1-HEK293 calcium flux, Fluo-4, BAM8-22 antagonism; hits give low values; AID 588676; B-score at 10 µM; 1.3% of 310,000 active;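 active = calcium-response B-score plate-corrected more than 3 library SD below zero, starting fluorescence within 5 deviations, no agonist response on first addition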;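 also: peak minus trough fluorescence over baseline after final BAM8-22 challenge near maximal dose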
Target sequence (Q96LB2 whole entry, looked up): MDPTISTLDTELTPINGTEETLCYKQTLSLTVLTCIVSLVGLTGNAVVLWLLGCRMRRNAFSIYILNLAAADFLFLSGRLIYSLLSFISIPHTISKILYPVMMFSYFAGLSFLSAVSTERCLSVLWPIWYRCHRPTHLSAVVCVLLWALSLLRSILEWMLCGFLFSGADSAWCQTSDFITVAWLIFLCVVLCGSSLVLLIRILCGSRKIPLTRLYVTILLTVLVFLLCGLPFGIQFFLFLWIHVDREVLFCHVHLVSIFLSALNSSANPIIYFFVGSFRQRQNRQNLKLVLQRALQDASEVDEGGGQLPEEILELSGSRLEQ
RGS4 act – potentiators or activators of RGS4; 0.92% of 310,000 active; B-score at 10 µM; HEK293 M3R/inducible RGS4, carbachol calcium flux Fluo4; hits give low values;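 active = B-score of the integrated calcium signal more than 4 SD below the library mean, with starting fluorescence not abnormally high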;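 also: negative B-score means reduced calcium response which marks RGS4 activation or potentiation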
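System: HEK293 FlpIn-TREx cells, stable M3R, doxycycline-inducible RGS4. Timing: overnight RGS4 induction, 30 min dye load 37 °C, 20 min compound RT. Also added: carbachol, ECmax concentration. Measured by: Fluo4 fluorescence kinetic imaging of calcium. Evaluation: integrated calcium ratio converted to B score.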
MrgX1 PAM – allosterically activates human MrgX1 receptor signaling; Q96LB2; MrgX1-HEK293, Fluo-4 calcium flux, FDSS; hits give high values; B-score at 10 µM; 0.63% of 310,000 active; AID 588675;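 active = plate-corrected calcium response at least 3 library SD above typical, normal starting fluorescence, not activating the receptor alone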;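 also: compound read alongside a low EC10 to EC30 dose of BAM8-22 agonist; peak minus trough fluorescence over baseline measured at the second addition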
RGS4 block – inhibitors of human RGS4. B-score at 10 µM. HEK293 M3R/RGS4 inducible, Fluo-4 calcium flux; hits give high values; triggered by carbachol at its EC20. AID 463165. 0.45% of 310,000 active;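 active = B-score, a plate-corrected calcium signal, over three deviations above library mean, with baseline fluorescence within five deviations of library mean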;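 also: RGS4 expression induced by doxycycline in cells with stable M3 receptor; B-score is computed from the integrated fluorescence ratio over baseline after carbachol; higher B-score means a larger calcium signal and so more RGS4 inhibition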
Target sequence (P49798 whole entry, looked up): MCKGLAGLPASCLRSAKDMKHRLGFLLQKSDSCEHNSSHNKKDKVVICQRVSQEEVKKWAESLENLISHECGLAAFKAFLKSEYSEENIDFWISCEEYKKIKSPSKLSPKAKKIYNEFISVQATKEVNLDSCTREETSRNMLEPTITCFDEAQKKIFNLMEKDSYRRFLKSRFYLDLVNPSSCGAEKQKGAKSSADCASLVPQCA
MrgX1 ag – human MrgX1 receptor agonism, primary screen; 0.44% of 310,000 active; MrgX1-HEK293 cells, Fluo-4 calcium fluorescence, agonist mode; hits give high values; B-score at 10 µM; Q96LB2; AID 588627;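 active = calcium response B-score plate-corrected fluorescence ratio at least 3 library SD, with starting fluorescence B-score inside 5 SD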
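Test system: HEK293 cells stably expressing human MrgX1 receptor; Input: fifteen thousand cells per well; Dosing: compound delivered in addition one of three; Schedule: overnight seeding, then 1 h dark dye loading; Technique: Fluo-4 NW calcium fluorescence; Measure: B-scored fluorescence response ratio; Controls: positive and negative controls per plate.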
MrgX1 PAM conf – confirmation of human MrgX1 receptor positive allosteric modulators; shares compounds with MrgX1 PAM; MrgX1-HEK293, Fluo-4 calcium fluorescence, FDSS; activation (ratio percentage), % at 10 µM; 13% of 1,200 active;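 active = ratio at least 3 SD above the weak peptide control, stable starting fluorescence, no direct agonism earlier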;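 also: compound followed by low BAM8-22 agonist challenge near EC20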
MrgX1 antag conf – reconfirmed antagonist of human MrgX1 receptor signaling | shares compounds with MrgX1 antagonist | MrgX1-HEK293, BAM8-22 calcium flux, Fluo-4; hits give low values | remaining BAM8-22 calcium response % of control (hits give low values), % at 10 µM | 19% of 2,300 active | AID 602420;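 active = remaining agonist calcium response no higher than 100% minus 3 SD of agonist-only control wells, with starting fluorescence near control levels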;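 also: agonist BAM8-22 given at a near maximal EC90 to ECmax level; peak minus minimum fluorescence divided by baseline after agonist addition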
HEK293 Ca flux – MrgX1 antagonist counter-screen hit in parental HEK293 cells. fluorescence ratio F(max-min)/F0 at 10 µM. 2% of 4,000 active. shares compounds with MrgX1 antagonist. Fluo-4 calcium fluorescence, FDSS;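 active = duplicate-averaged calcium fluorescence ratio at least three times the standard deviation of buffer wells, a nonspecific response in parental cells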
HEK293 Ca counter – MrgX1 allosteric activator counter-screen hit in parental HEK293 cells; 0.4% of 4,000 active; fluorescence ratio F(max-min)/F0 at 10 µM; shares compounds with MrgX1 antagonist; parental HEK293 calcium flux, Fluo-4 fluorescence ratio; hits give high values; AID 624114;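 active = calcium fluorescence ratio, averaged over duplicates, at least 3 SD of the buffer-well ratio, meaning a nonspecific response in receptor-free cells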;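 also: untransfected parental HEK293 lacking MrgX1 used as counterscreen for MrgX1 allosteric activators; fluorescence change taken during the second addition on a kinetic imager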
HEK293 Ca cntr2 – activity in parental HEK293 cells lacking MrgX1 receptor. fluorescence ratio F(max-min)/F0 at 10 µM. AID 624115. shares compounds with MrgX1 antagonist. 8.7% of 4,000 active. Fluo-4 calcium fluorescence (FDSS); hits give high values;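 active = calcium fluorescence ratio at least three times the spread of buffer wells, meaning a non-specific response in parental cells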
Numbers stand for hits; – = inactive; · = not tested or not shown.

SMILES	MrgX1 antagonist	RGS4 act	MrgX1 PAM	RGS4 block	MrgX1 ag	MrgX1 PAM conf	HEK293 Ca flux	HEK293 Ca counter	HEK293 Ca cntr2	others
CCOC(=O)C1CCCN(C(=O)c2sc3nc(-c4ccc(F)cc4)cn3c2C)C1 (stereo not drawn)	–	–	7.3	–	–	14%	–	–	–
O=C(Nc1nnc(SCC(=O)N2CCCC2)s1)C1CC(=O)N(c2ccc(F)cc2)C1 (stereo not drawn)	–	–	–	–	–	·	·	·	·
O=C(NC(=S)NNC(=O)c1ccccc1O)c1ccc([N+](=O)[O-])cc1	–	–	–	–	–	·	·	·	·
CC(C)(C)C(=O)[C@@H]1[C@@H]2C(=O)N(C3CCCCC3)C(=O)[C@@H]2[C@H]2c3ccccc3C=CN12	–	·	7	·	–	–	–	–	–
COC(=O)c1ccccc1NC(=S)NC(=O)C1CCCCC1	–	–	7.5	–	–	–	–	–	–
C/C(CC(=O)NCc1ccco1)=N\NC(=O)COc1ccc(C)cc1	–	–	–	–	–	·	·	·	·
CC1CCCN(C(=O)c2cc3ccccc3cc2O)C1 (stereo not drawn)	–	–	–	–	–	·	·	·	·
O=c1c2ccccc2nc(/C=C/c2ccccc2)n1CCCO	–	–	11.2	–	–	–	–	–	–
COc1ccccc1NC(=O)c1cc2cc(Br)ccc2cc1O	–	–	8.4	–	–	16%	–	–	–
Cc1ccc(C(=O)Nc2ccc(N3CCN(C)CC3)cc2)c(Cl)c1	–	–	–	–	–	·	·	·	·
CC(=O)N(C)c1ccc(OCC(O)Cn2c3ccc(Cl)cc3c3cc(Cl)ccc32)cc1 (stereo not drawn)	–	–	–	–	–	·	·	·	·
Cc1sc2nc(C3CC3)nc(N3CCN(C(=O)c4ccc(F)cc4)CC3)c2c1C	–	–	–	–	–	·	·	·	·
COc1cc(/C=N/NC(=O)CSc2n[nH]c(=O)[nH]c2=O)cc(OC)c1O	–	–	–	–	–	·	·	·	·
CCCn1c(-c2cccs2)nc2ccccc21	–	–	–	–	–	·	·	·	·
O=C(COc1ccccc1Br)NC1CCCC1	–	–	7.3	–	–	–	–	–	–
CN1C(=O)/C(=C\c2ccccc2F)Sc2ccc(C(=O)NC3CCN(Cc4ccccc4)CC3)cc21	–	–	–	–	–	·	·	·	·
Cc1ccccc1-n1c(SCC(=O)N(C)C2CCS(=O)(=O)C2)nc2ccccc2c1=O (stereo not drawn)	–	–	14	–	–	–	–	–	–
COCCNC(=O)CN1C(=O)COc2ccc(S(=O)(=O)N3CC(C)CC(C)C3)cc21 (stereo not drawn)	–	–	–	–	–	·	·	·	·
COC(=O)C(CC(=O)c1ccc(Cl)cc1)c1ccc(C(C)C)cc1 (stereo not drawn)	–	–	7.1	–	–	–	–	–	–
Nc1cc(Nc2ccc(Br)cc2)nc(N)n1	-8.64	–	7.52	–	–	–	–	–	–	MrgX1 antag conf=–
O=C(Cc1ccc2c(c1)CCCC2)Nc1ccccc1Br	–	–	7.3	–	–	–	–	–	–
NC(=O)c1cc2ccncc2c2ccccc12	–	–	–	–	–	·	·	·	·
Cc1cc(C)n(-c2ccc(C(=O)NC3CCCCC3)cc2)n1	–	–	9.85	–	–	–	–	–	–
COC(=O)c1ccccc1NC(=O)Cn1cc2c(n1)CCC(C)C2 (stereo not drawn)	–	–	23	–	–	–	–	–	–
CCOC(=O)c1cc(S(=O)(=O)NC2CCC(C)CC2)cn1C (stereo not drawn)	–	–	–	–	–	·	·	·	·
COc1cccc(OC)c1C(=O)Nc1ccccc1N1CCCC1	–	–	–	–	–	·	·	·	·
COc1ccc(/C=C2\CCCC(C(=O)C(F)(F)F)=C2O)cc1	–	–	–	–	–	·	·	·	·
